Measurements published in ChEMBL document CHEMBL4334464, “From Phenylthiazoles to Phenylpyrazoles: Broadening the Antibacterial Spectrum toward Carbapenem-Resistant Bacteria” (J Med Chem, 2019).
Values after ≈ are worked out from the molar mass of the structure shown. Active and inactive are the calls of the source. No cut-off for these calls is given here.

Key:
Streptococcus pneumoniae [1] = assay: Antibacterial activity against cephalosporin-resistant Streptococcus pneumoniae ATCC 51916 clinical isolates after 18 to 20 hrs by CLSI-based broth microdilution assay; type: functional
Escherichia coli [2] = assay: Antimicrobial activity against Escherichia coli JW55031 harboring deltatolC mutant after 18 to 20 hrs in aerobic condition by CLSI protocol based broth microdilution assay; type: functional
Shigella flexneri = assay: Antibacterial activity against Shigella flexneri ATCC 9199 clinical isolates after 18 to 20 hrs in aerobic condition by CLSI-based broth microdilution assay; type: functional
Klebsiella pneumoniae [3] = assay: Antibacterial activity against Klebsiella pneumoniae BAA-1706 clinical isolates after 18 to 20 hrs in aerobic condition by CLSI-based broth microdilution assay; type: functional
Clostridioides difficile = assay: Antibacterial activity against Clostridium difficile ATCC BAA 1870 incubated for 48 hrs in anaerobic condition by CLSI-based broth microdilution assay; type: functional; details: ATCC BAA 1870, 48 h
Streptococcus pneumoniae [4] = assay: Ratio of MBC to MIC for […] Streptococcus pneumoniae ATCC 700677 clinical isolates; type: functional
Escherichia coli [5] = assay: Ratio of MBC to MIC for Escherichia coli ATCC 35150 clinical isolates; type: functional
Escherichia coli [6] = assay: microbe, parasite or virus in culture; details: ATCC 1411
Klebsiella pneumoniae [7] = assay: Antibacterial activity against Klebsiella pneumoniae BAA-1144 clinical isolates after 18 to 20 hrs in aerobic condition by CLSI-based broth microdilution assay; type: functional
Salmonella enterica = assay: Ratio of MBC to MIC for Salmonella enterica NR-170 clinical isolates; type: functional
[8] = target: T1, Ditrans,polycis-undecaprenyl-diphosphate synthase ((2E,6E)-farnesyl-diphosphate specific) (Escherichia coli (strain K12)) (UniProt P60472); assay: Inhibition of Escherichia coli UPPS using FPP/IPP as substrate preincubated for 30 mins followed by substrates addition and measured after 30 mins by malachite green reagent based assay
T1 sequence (whole entry): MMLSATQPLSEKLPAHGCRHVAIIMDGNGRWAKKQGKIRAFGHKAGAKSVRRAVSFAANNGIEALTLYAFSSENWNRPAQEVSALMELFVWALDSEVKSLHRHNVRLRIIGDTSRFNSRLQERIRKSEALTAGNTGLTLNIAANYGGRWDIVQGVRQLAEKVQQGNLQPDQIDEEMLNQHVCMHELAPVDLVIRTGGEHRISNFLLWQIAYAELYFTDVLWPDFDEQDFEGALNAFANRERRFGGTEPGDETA

Streptococcus pneumoniae [9] = assay: Antibacterial activity against methicillin-resistant Streptococcus pneumoniae ATCC 700677 clinical isolates after 18 to 20 hrs by CLSI-based broth microdilution assay; type: functional
Salmonella enteritidis [10] = assay: Antibacterial activity against Salmonella enteritidis ATCC 14028 clinical isolates after 18 to 20 hrs in aerobic condition by CLSI-based broth microdilution assay; type: functional, Salmonella enterica subsp. enterica serovar Enteritidis; details: Salmonella enterica
Enterococcus faecalis = assay: Antibacterial activity against vancomycin-resistant Enterococcus faecalis ATCC 51299 clinical isolates after 18 to 20 hrs in aerobic condition by CLSI-based broth microdilution assay; type: functional
Escherichia coli [11] = assay: Ratio of MBC to MIC for Escherichia coli BW25113 clinical isolates; type: functional
Listeria monocytogenes [12] = assay: Antibacterial activity against Listeria monocytogenes ATCC 19111 after 18 to 20 hrs in aerobic condition by CLSI-based broth microdilution assay; type: functional
Enterococcus faecium = assay: Antibacterial activity against vancomycin-resistant Enterococcus faecium ATCC 700221 clinical isolates after 18 to 20 hrs in aerobic condition by CLSI-based broth microdilution assay; type: functional
Acinetobacter baumannii [13] = assay: Antibacterial activity against Acinetobacter baumannii ATCC 19606 clinical isolates after 18 to 20 hrs in aerobic condition by CLSI-based broth microdilution assay; type: functional; details: ATCC 19606 = CIP 70.34 = JCM 6841
Acinetobacter baumannii [14] = assay: Antibacterial activity against Acinetobacter baumannii NR 17785 clinical isolates after 18 to 20 hrs in aerobic condition by CLSI-based broth microdilution assay; type: functional
Acinetobacter baumannii [15] = assay: Ratio of MBC to MIC for Acinetobacter baumannii ATCC 19606 clinical isolates; type: functional, ATCC 19606 = CIP 70.34 = JCM 6841
[16] = system: Staphylococcus epidermidis; assay: Antibacterial activity against Staphylococcus epidermidis NRS101 after 18 to 20 hrs in aerobic condition by CLSI-based broth microdilution assay; type: functional
Salmonella enteritidis [17] = assay: Ratio of MBC to MIC for Salmonella enteritidis ATCC 14028 clinical isolates; type: functional, Salmonella enterica subsp. enterica serovar Enteritidis
Salmonella typhimurium [18] = assay: Ratio of MBC to MIC for Salmonella typhimurium ATCC 700720 clinical isolates; type: functional, Salmonella enterica subsp. enterica serovar Typhimurium
Salmonella typhimurium [19] = assay: Antibacterial activity against Salmonella typhimurium ATCC 700720 after 18 to 20 hrs in aerobic condition by CLSI-based broth microdilution assay; type: functional, Salmonella enterica subsp. enterica serovar Typhimurium; details: Salmonella enterica
Staphylococcus aureus [20] = assay: Ratio of MBC to MIC for Methicillin-sensitive Staphylococcus aureus NRS107 clinical isolates; type: functional
Listeria monocytogenes [21] = assay: Ratio of MBC to MIC for Listeria monocytogenes ATCC 19111 clinical isolates; type: functional
Escherichia coli [22] = assay: Antibacterial activity against Escherichia coli ATCC 25922 clinical isolates after 18 to 20 hrs in aerobic condition by CLSI-based broth microdilution assay; type: functional
Salmonella enteritidis [23] = assay: Ratio of MBC to MIC for Salmonella enteritidis ATCC 13076 clinical isolates; type: functional, Salmonella enterica subsp. enterica serovar Enteritidis
Staphylococcus aureus [24] = assay: Antibacterial activity against Methicillin-sensitive Staphylococcus aureus ATCC 6538 clinical isolates after 18 to 20 hrs in aerobic condition by CLSI protocol based broth microdilution assay; type: functional
Staphylococcus aureus [25] = assay: Antibiofilm activity against methicillin-resistant Staphylococcus aureus NRS384-USA300 clinical isolates assessed as inhibition of biofilm formation at 0.5 times MIC incubated for 24 hrs by crystal violet staining based spectrophotometric method relative to control; type: functional
Staphylococcus aureus [26] = assay: Antibacterial activity against Methicillin-resistant Staphylococcus aureus NRS123-USA400 clinical isolates after 18 to 20 hrs in aerobic condition by CLSI protocol based broth microdilution assay; type: functional
Escherichia coli [27] = assay: Ratio of MBC to MIC for Escherichia coli ATCC 25922 clinical isolates; type: functional
[28] = Stability in human liver microsomes assessed as compound remaining incubated for 15 mins in presence of NADPH by LC/MS/MS analysis; type: ADME, Microsome; details: read-out: Stability
Summary of the method: (§1)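 Two independent runs (1st and 2nd) were done at each time point, and the mean percent remaining is reported. Incubations were run both with and without NADPH. Half-life and intrinsic clearance (Clint) were derived from the time-course data.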

[29] = Stability in human liver microsomes assessed as compound remaining incubated for 60 mins in presence of NADPH by LC/MS/MS analysis; type: ADME, Microsome; details: read-out: Stability; summary of the method: as §1
[30] = Half life in human liver microsomes in presence of NADPH by LC/MS/MS analysis; type: ADME, Microsome
[31] = Apparent permeability across apical to basolateral side in human Caco2 cells after 2 hrs by LC/MS/MS analysis; type: ADME, cell-based; details: Caco-2
[32] = Stability in human liver microsomes assessed as compound remaining incubated for 15 mins in absence of NADPH by LC/MS/MS analysis; type: ADME, Microsome; details: read-out: Stability
[33] = Stability in human liver microsomes assessed as compound remaining incubated for 60 mins in absence of NADPH by LC/MS/MS analysis; type: ADME, Microsome; details: read-out: Stability; summary of the method: as §1
[34] = Intrinsic clearance in human liver microsomes in absence of NADPH by LC/MS/MS analysis; type: ADME, Microsome; details: read-out: CLH

Row | SMILES | MIC (Streptococcus pneumoniae [1]) | MIC (Escherichia coli [2]) | MIC (Shigella flexneri) | MIC (Klebsiella pneumoniae [3]) | MIC (Clostridioides difficile) | Ratio (Streptococcus pneumoniae [4]) | Ratio (Escherichia coli [5]) | MIC (Escherichia coli [6]) | MIC (Klebsiella pneumoniae [7]) | Ratio (Salmonella enterica) | inhibition [8] | MIC (Streptococcus pneumoniae [9]) | MIC (Salmonella enteritidis [10]) | MIC (Enterococcus faecalis) | Ratio (Escherichia coli [11]) | MIC (Listeria monocytogenes [12]) | MIC (Enterococcus faecium) | MIC (Acinetobacter baumannii [13]) | MIC (Acinetobacter baumannii [14]) | Ratio (Acinetobacter baumannii [15]) | further results
1 | C/C(=N\NC(=N)N)c1cnn(-c2ccc(C#CC3CCCCC3)cc2)c1C | 2 µg/mL (≈ 5.52 µM) | 2 µg/mL (≈ 5.52 µM) | 8 µg/mL (≈ 22.1 µM) | 8 µg/mL (≈ 22.1 µM) | 4 µg/mL (≈ 11 µM) | <3 | >=1 | 8 µg/mL (≈ 22.1 µM) | 16 µg/mL (≈ 44.1 µM) | >=1 | inactive | 2 µg/mL (≈ 5.52 µM) | 32 µg/mL (≈ 88.3 µM) | 2 µg/mL (≈ 5.52 µM) | >=1 | 2 µg/mL (≈ 5.52 µM) | 1 µg/mL (≈ 2.76 µM) | 4 µg/mL (≈ 11 µM) | 8 µg/mL (≈ 22.1 µM) | >=1 | MIC [16]: 2 µg/mL (≈ 5.52 µM); Ratio (Salmonella enteritidis [17]): >=1; Ratio (Salmonella typhimurium [18]): >=1; MIC (Salmonella typhimurium [19]): 8 µg/mL (≈ 22.1 µM); Ratio (Staphylococcus aureus [20]): <=2; Ratio (Listeria monocytogenes [21]): <3; MIC (Escherichia coli [22]): 4 µg/mL (≈ 11 µM); Ratio (Salmonella enteritidis [23]): >=1; MIC (Staphylococcus aureus [24]): 2 µg/mL (≈ 5.52 µM); inhibition (INH) (Staphylococcus aureus [25]): 22%; MIC (Staphylococcus aureus [26]): 2 µg/mL (≈ 5.52 µM); Ratio (Escherichia coli [27]): >=1
2 | C/C(=N\NC1=NCCN1)c1cnn(-c2ccc(C#CC3CCCC3)cc2)c1C | 8 µg/mL (≈ 21.4 µM) | 4 µg/mL (≈ 10.7 µM) | 32 µg/mL (≈ 85.4 µM) | 32 µg/mL (≈ 85.4 µM) | 4 µg/mL (≈ 10.7 µM) | <3 | >=1 | 64 µg/mL (≈ 171 µM) | 64 µg/mL (≈ 171 µM) | >=1 | inactive | 4 µg/mL (≈ 10.7 µM) | 32 µg/mL (≈ 85.4 µM) | 8 µg/mL (≈ 21.4 µM) | >=1 | 4 µg/mL (≈ 10.7 µM) | 4 µg/mL (≈ 10.7 µM) | 16 µg/mL (≈ 42.7 µM) | 8 µg/mL (≈ 21.4 µM) | >=1 | remaining at 0.25 h [28]: 99%; remaining at 1 h [29]: 79%; half-life [30]: 2.55 h; MIC [16]: 2 µg/mL (≈ 5.34 µM); Ratio (Salmonella enteritidis [17]): >=1; Papp A→B at 2 h [31]: 0.1 ×10⁻⁶ cm/s; Ratio (Salmonella typhimurium [18]): >=1; MIC (Salmonella typhimurium [19]): 64 µg/mL (≈ 171 µM); Ratio (Staphylococcus aureus [20]): <=2; Ratio (Listeria monocytogenes [21]): <3; MIC (Escherichia coli [22]): 32 µg/mL (≈ 85.4 µM); Ratio (Salmonella enteritidis [23]): >=1; remaining at 0.25 h [32]: 98%; remaining at 1 h [33]: 97%; microsomal CLint [34]: < 116 µL/min/mg; MIC (Staphylococcus aureus [24]): 1 µg/mL (≈ 2.67 µM); MIC (Staphylococcus aureus [26]): 4 µg/mL (≈ 10.7 µM); Ratio (Escherichia coli [27]): >=1
3 | CCCCCC#Cc1ccc(-n2ncc(/C(C)=N/NC3=NCCN3)c2C)cc1 | 4 µg/mL (≈ 10.6 µM) | 2 µg/mL (≈ 5.31 µM) | > 128 µg/mL | > 128 µg/mL | 4 µg/mL (≈ 10.6 µM) | <3 | >=1 | > 128 µg/mL | > 128 µg/mL | >=1 | inactive | 2 µg/mL (≈ 5.31 µM) | > 128 µg/mL | 4 µg/mL (≈ 10.6 µM) | >=1 | 2 µg/mL (≈ 5.31 µM) | 2 µg/mL (≈ 5.31 µM) | 8 µg/mL (≈ 21.2 µM) | > 128 µg/mL | >=1 | MIC [16]: 2 µg/mL (≈ 5.31 µM); Ratio (Salmonella enteritidis [17]): >=1; Ratio (Salmonella typhimurium [18]): >=1; MIC (Salmonella typhimurium [19]): > 128 µg/mL; Ratio (Staphylococcus aureus [20]): <=2; Ratio (Listeria monocytogenes [21]): <3; MIC (Escherichia coli [22]): > 128 µg/mL; Ratio (Salmonella enteritidis [23]): >=1; MIC (Staphylococcus aureus [24]): 2 µg/mL (≈ 5.31 µM); MIC (Staphylococcus aureus [26]): 4 µg/mL (≈ 10.6 µM); Ratio (Escherichia coli [27]): >=1
4 | CCCC#Cc1ccc(-n2ncc(/C(C)=N/NC(=N)N)c2C)cc1 | 4 µg/mL (≈ 12.4 µM) | 4 µg/mL (≈ 12.4 µM) | 16 µg/mL (≈ 49.6 µM) | 8 µg/mL (≈ 24.8 µM) | 8 µg/mL (≈ 24.8 µM) | <3 | >=1 | 16 µg/mL (≈ 49.6 µM) | 16 µg/mL (≈ 49.6 µM) | >=1 | inactive | 4 µg/mL (≈ 12.4 µM) | 16 µg/mL (≈ 49.6 µM) | 4 µg/mL (≈ 12.4 µM) | >=1 | 4 µg/mL (≈ 12.4 µM) | 4 µg/mL (≈ 12.4 µM) | 8 µg/mL (≈ 24.8 µM) | 8 µg/mL (≈ 24.8 µM) | >=1 | MIC [16]: 4 µg/mL (≈ 12.4 µM); Ratio (Salmonella enteritidis [17]): >=1; Ratio (Salmonella typhimurium [18]): >=1; MIC (Salmonella typhimurium [19]): 16 µg/mL (≈ 49.6 µM); Ratio (Staphylococcus aureus [20]): <=2; Ratio (Listeria monocytogenes [21]): <3; MIC (Escherichia coli [22]): 8 µg/mL (≈ 24.8 µM); Ratio (Salmonella enteritidis [23]): >=1; MIC (Staphylococcus aureus [24]): 2 µg/mL (≈ 6.2 µM); inhibition (INH) (Staphylococcus aureus [25]): 74%; MIC (Staphylococcus aureus [26]): 2 µg/mL (≈ 6.2 µM); Ratio (Escherichia coli [27]): >=1
